In all, about 310,000 compounds went through this assay and about 2,800 (0.9%) were called active.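 The calls were made as follows: active = B-score of the integrated calcium signal more than 4 SD below the library mean, with starting fluorescence not abnormally high; inactive = the rest.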 The entries come from a sample that favours actives as a whole.
Test: RGS4 potentiators or activators, primary screen, cell-based, HEK293 M3R inducible RGS4, calcium flux (AID 463111);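 as to B-score: negative B-score means reduced calcium response which marks RGS4 activation or potentiation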
Details: HEK293 M3R/inducible RGS4, carbachol calcium flux Fluo4, at 10 µM; active compounds read low
Outline: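 test system = HEK293 cells with stable M3R and inducible RGS4 | schedule = recording 10 s baseline at 1 Hz, 100 s post-agonist | technique = Fluo4-AM (2 µM) calcium-flux fluorescence, kinetic read | measure = Agonist-evoked peak-minus-minimum fluorescence over baseline, integrated ratio, B score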
For `Cc1cccc(C)c1NC(=O)C1(C)c2cccc[n+]2CC(=O)N1Cc1cccs1` (configuration not stated), the B-score was “inactive”.
With `Cc1ccc(N2C(=O)CC(Nc3cccc4ccccc34)C2=O)cc1` (configuration not stated) the B-score was -8.55 (active).
For `Cc1cccc(-c2nc3ccc(C(=O)NCCN4CCN(C)CC4)cc3nc2-c2cccc(C)c2)c1`, the B-score was -8.03 (active).
In the case of `O=C(NCCCN1CCOCC1)c1ccc2c(c1)N(Cc1cccc(F)c1)C(=O)c1ccccc1S2`, the B-score is reported as “inactive”.
For `CC(NC(=O)c1ccccc1SCC(=O)N1CCCC1)c1ccccc1` (configuration not stated), the B-score was “inactive”.
With `O=C(NNC(=S)NCc1ccco1)C(c1ccccc1)c1ccccc1` the B-score was “inactive”.
For `CCOC(=O)c1c(-c2ccccc2)csc1NC(=S)NC(=O)c1ccccc1`, the B-score was “inactive”.
For `CCC(c1nnnn1C1CCCC1)N1CCN(C(=O)c2ccco2)CC1` (configuration not stated), the B-score was “inactive”.
With `S=c1[nH]nc(-c2ccc(Cl)cc2)n1CC1CCCO1` (configuration not stated) the B-score was -8.73 (active).
With `Cc1ccc(C)c(N2CCN(C(=O)CCCCCn3c(=S)[nH]c4ccc(N5CCOCC5)cc4c3=O)CC2)c1` the B-score was -10.9 (active).
For `COc1ccccc1C(=O)N/C(=C/c1ccc2c(c1)OCO2)C(=O)Nc1cccc(C(=O)O)c1`, the B-score was “inactive”.
In the case of `COc1ccccc1-c1cc(C(=O)N2CCCCC2)no1`, the B-score is reported as “inactive”.
In the case of `Cc1cc(C)c2nc(-c3ccco3)cc(C(=O)O)c2c1`, the B-score is reported as “inactive”.
For `CCOC(=O)N1CCN(C(=O)c2nn(-c3ccc(C)cc3)c(=O)c3c2c2ccccc2n3C)CC1`, the B-score was “inactive”.
With `Cc1ccc(C(=O)N/C(=C\c2cccs2)C(=O)NCCc2ccccn2)cc1C` the B-score was “inactive”.
In the case of `COc1ccc(C2=NN(C(=O)CSc3nc(=O)n4ccc(C)cc4n3)C(c3ccc(C)cc3)C2)cc1` (configuration not stated), the B-score is reported as “inactive”.
For `COc1cccc(C2c3[nH]c4ccccc4c3CCN2Cc2cccc(C)n2)c1` (configuration not stated), the B-score was “inactive”.
In the case of `CC[n+]1c(C)n(-c2ccccc2)c2ccc(NC(C)=O)cc21`, the B-score is reported as “inactive”.
For `Cc1cccc(C(=O)Nc2ccc(CC(=O)O)cc2)c1`, the B-score was “inactive”.
With `CC(C)C(c1nnnn1CCc1ccccc1)N1CCN(C(=O)c2ccco2)CC1` (configuration not stated) the B-score was -10.4 (active).
With `CS(=O)(=O)Nc1ccc(C2=NN(S(C)(=O)=O)C(c3cccs3)C2)cc1` (configuration not stated) the B-score was “inactive”.
In the case of `Cc1ccc(/C=C(\C#N)C(=O)Nc2cccc3ncccc23)o1`, the B-score is reported as “inactive”.
For `CCOc1ccc(NC(=O)CN(C)CC(=O)NC(C)c2ccccc2)cc1OCC` (configuration not stated), the B-score was “inactive”.
In the case of `O=C(NCc1ccncc1)C1CCN(C(=O)c2cccc(Cl)c2)CC1`, the B-score is reported as “inactive”.
With `Cc1cc(C(=O)OCC(=O)Nc2ccc(F)c(F)c2)c(C)o1` the B-score was “inactive”.
In the case of `CSc1nnnn1-c1c(C)cc(C)cc1C`, the B-score is reported as “inactive”.
With `CC1Cc2ccccc2N1CC(=O)Nc1ccc2c(c1)OC(F)(F)O2` (configuration not stated) the B-score was “inactive”.
In the case of `O=C(CN1C(=O)COc2ccccc21)NCCN1CCc2ccccc2C1`, the B-score is reported as “inactive”.
For `CC(C)c1nnc(NC(=O)COC(=O)/C=C/c2ccc([N+](=O)[O-])cc2)s1`, the B-score was “inactive”.
For `COc1ccccc1-c1cnn2c(N3CCOCC3)cc(C)nc12`, the B-score was “inactive”.
In the case of `O=C(Nc1cc2c3c(c1)C1CCCC1CN3CC1CCCC21)c1ccc([N+](=O)[O-])cc1` (configuration not stated), the B-score is reported as -8.07 (active).
With `CCOC(=O)c1c(NC(=O)NC(C)(C)C)sc2c1CCN(C)C2` the B-score was -8.36 (active).
For `COc1ccc(-c2csc3ncnc(N4CCN(S(=O)(=O)c5ccccc5C#N)CC4)c23)cc1`, the B-score was “inactive”.
In the case of `CCOC(=O)C1C(c2ccc(Cl)cc2)NC(=S)NC1(O)C(F)(F)F` (configuration not stated), the B-score is reported as “inactive”.
With `CCOC(=O)CCCNC(=O)COC(=O)c1cc(Br)c(Br)s1` the B-score was “inactive”.
With `Cc1ccc(C)c(NC2=NCC(=O)N2c2ccc3c(c2)OCCO3)c1` the B-score was “inactive”.
For `COc1ccccc1CCCNC(=O)C1CCC(=O)N(CCN2CCOCC2)C1` (configuration not stated), the B-score was “inactive”.
For `O=C(CCCOc1ccc(Cl)cc1Cl)NNC(=O)C1CCC1`, the B-score was “inactive”.
For `Cn1c(=O)c2c(SCC(=O)NCC3CCCO3)nc(CC(C)(C)C)nc2n(C)c1=O` (configuration not stated), the B-score was “inactive”.
For `CC(C)Oc1ccc(CN2CCC(n3nccc3NC(=O)c3cccnc3)CC2)cc1`, the B-score was “inactive”.
In the case of `COc1ccc(/C=C2/SC(=O)N(CCCCCC(=O)Nc3ccccc3C(=O)O)C2=S)cc1`, the B-score is reported as “inactive”.
For `Cc1cnc(C(=O)N2CCCC(N3CCN(c4ccccc4F)CC3)C2)cn1` (configuration not stated), the B-score was “inactive”.
With `CN(C)C(=O)Cn1c(=O)n(S(=O)(=O)c2ccccc2)c2ccccc21` the B-score was “inactive”.
With `COc1ccc(-c2cc(C(=O)N(C)Cc3ccc(OC)c(OC)c3OC)c3ccccc3n2)cc1OC` the B-score was -8.8 (active).
For `COc1ccc(CN(C)C(=O)Cc2c[nH]c3ccccc23)c(OC)c1OC`, the B-score was “inactive”.
In the case of `Cc1c(NC(=O)Nc2cccc([N+](=O)[O-])c2)c(=O)n(-c2ccccc2)n1C`, the B-score is reported as “inactive”.
With `CN(C)CCCN(C(=O)c1ccc(S(=O)(=O)N2CCCCCC2)cc1)c1nc2cc3c(cc2s1)OCCO3` the B-score was -7.42 (active).
With `N#CC1(C#N)C(C(=O)C23CC4CC(CC(C4)C2)C3)C12CCOCC2` (configuration not stated) the B-score was “inactive”.
In the case of `CCOC(=O)c1csc(CCNC(=O)c2oc3c(Cl)cc(C)cc3c2C)n1`, the B-score is reported as “inactive”.
For `Cc1cccc(CC(=O)N2CCN=C2SCc2ccc([N+](=O)[O-])cc2)c1`, the B-score was “inactive”.
For `Cc1ccc(NC(=O)c2oc3ccccc3c2C)c([N+](=O)[O-])c1`, the B-score was “inactive”.
For `CN(C)CCCN1C(=O)CSC1c1ccc([N+](=O)[O-])cc1` (configuration not stated), the B-score was “inactive”.
In the case of `O=C(Cc1ccccc1)NNC1CC(=O)N(c2ccc(Br)cc2)C1=O` (configuration not stated), the B-score is reported as “inactive”.
For `O=C(Cn1c(N2CCN(C/C=C/c3ccccc3)CC2)nc2ccccc21)c1ccccc1`, the B-score was -8 (active).
With `COCCn1c(SCC(=O)Nc2nc(C)cs2)nnc1C(C)C` the B-score was “inactive”.
For `CC(=O)C1C(c2ccc(Cl)cc2)c2c(n[nH]c2C)CC1(C)O` (configuration not stated), the B-score was “inactive”.
In the case of `Cc1cc(C)cc(C(=O)N(CCc2ccccc2)C2=CC3CCC(C2)N3C)c1` (configuration not stated), the B-score is reported as “inactive”.
For `Cc1ccc(NC(=O)c2sccc2C)cc1[N+](=O)[O-]`, the B-score was “inactive”.
For `CCOC(=O)c1c(NC(=O)C(C)Sc2c[nH]c3ccccc23)sc2c1CCC2` (configuration not stated), the B-score was -7.36 (active).
In the case of `N/C(Cc1ccc([N+](=O)[O-])cc1)=N\OC(=O)C1CCCCC1`, the B-score is reported as “inactive”.
With `CCN1CCN(CCNC(=O)c2ccc(/C=C3/Sc4ccccc4N(Cc4cccc(C)c4)C3=O)cc2)CC1` the B-score was -9.47 (active).
For `Cc1ccc(-c2cc(C(=O)Nc3nn[nH]n3)c3ccccc3n2)c(C)c1`, the B-score was “inactive”.
With `Cc1ccc(C)c(-c2nnc(NC(=O)CS(=O)(=O)c3ccccc3)o2)c1` the B-score was “inactive”.
For `COc1cc(/C=C(\C#N)c2nc3c(s2)CC(C)CC3)ccc1O` (configuration not stated), the B-score was “inactive”.
In the case of `CC(=O)N/C(=C\c1ccc(F)cc1)C(=O)NC(Cc1ccccc1)C(=O)O` (configuration not stated), the B-score is reported as “inactive”.
For `Cc1c(NS(=O)(=O)c2ccc(NC3CCCC3)c([N+](=O)[O-])c2)c(=O)n(-c2ccccc2)n1C`, the B-score was “inactive”.
With `Cc1ccc(C)c(N2CCN(C(=O)CCc3nc4ccccc4[nH]3)CC2)c1` the B-score was “inactive”.
For `O=C(CN1CCCCCC1)N1c2ccccc2Sc2ccc(C(F)(F)F)cc21`, the B-score was -7.9 (active).
In the case of `Cc1ccc(OCC(=O)NC(C)c2ccccc2)cc1C` (configuration not stated), the B-score is reported as “inactive”.
With `O=C(c1ccc(F)c(S(=O)(=O)N2CCOCC2)c1)N(CCc1ccccc1)Cc1ccccc1` the B-score was “inactive”.
For `Cc1ccc(-c2nn(-c3ccccc3)cc2C(=O)NCCCN2CCCC2=O)cc1`, the B-score was “inactive”.
In the case of `C=CCn1c(=O)c(C(=O)NCc2ccc3c(c2)OCO3)c(O)c2ccccc21`, the B-score is reported as “inactive”.
With `COCCNc1cc(-c2ccccc2)nc2cc(-c3cccc(F)c3)nn12` the B-score was -7.61 (active).
For `CCOC(=O)c1cccc(NC(=O)c2ccc(F)cc2F)c1`, the B-score was “inactive”.
For `Cc1cc(NC(=O)COC(=O)c2ccc(F)c(S(=O)(=O)N3CCOCC3)c2)no1`, the B-score was “inactive”.
With `COc1cccc2sc(N(CCCN(C)C)C(=O)C(c3ccccc3)c3ccccc3)nc12` the B-score was “inactive”.
For `CC(C)(C)n1ncc2c(=O)n(Cc3ccc(Cl)cc3)cnc21`, the B-score was “inactive”.
In the case of `O=C(c1cccs1)C1C(c2ccc(Br)cc2)NC(=S)NC1(O)C(F)(F)F` (configuration not stated), the B-score is reported as -11.1 (active).
In the case of `Fc1ccc(Cn2nnnc2C(c2cccs2)N2CCCCCC2)cc1` (configuration not stated), the B-score is reported as “inactive”.
In the case of `Cn1nccc1C(=O)NC1CCCc2c1cnn2-c1ccccc1F` (configuration not stated), the B-score is reported as “inactive”.
For `CCOc1ccccc1NC(=O)Cn1ncc2ccc([N+](=O)[O-])cc21`, the B-score was “inactive”.
In the case of `CCc1c(C)sc(NC(=O)c2ccc(Br)o2)c1C(=O)OC`, the B-score is reported as -10.4 (active).
For `CCCCn1c(N)c(N(CC(C)C)C(=O)C2CSC3(C)CCC(=O)N23)c(=O)[nH]c1=O` (configuration not stated), the B-score was “inactive”.
For `CC(NCCc1ccc(S(N)(=O)=O)cc1)C(=O)NCc1ccccc1` (configuration not stated), the B-score was “inactive”.
For `CCOC(=O)C1C(c2ccc(OC)c(OC)c2)c2c([nH][nH]c2=O)CC1(C)O` (configuration not stated), the B-score was “inactive”.
In the case of `COc1ccc(C(C(O)C(=O)c2c[nH]c3ccccc23)N2CCN(c3ccccc3)CC2)cc1` (configuration not stated), the B-score is reported as “inactive”.
In the case of `CCC(=O)c1ccc(N2CCN(C(=O)c3cc([N+](=O)[O-])ccc3F)CC2)c(F)c1`, the B-score is reported as “inactive”.
With `COc1cccc(C(=O)Nc2cccnc2)c1OC` the B-score was “inactive”.
With `COc1ccccc1NC(=O)COC(=O)c1ccccc1SCC(=O)N1CCCC1` the B-score was “inactive”.
With `CC(C)(C)c1ccc(C(=O)N2CCN(CCNC(=O)C(=O)Nc3ccc(F)cc3)CC2)cc1` the B-score was “inactive”.
For `OC(CN=c1sc2ccccc2n1CC(O)COc1ccccc1)COc1ccccc1` (configuration not stated), the B-score was -10.8 (active).
For `COc1cnc(SCc2ccc(Cl)c(Cl)c2)nc1Cl`, the B-score was -7.01 (active).
For `Cc1cc(C(=O)NC2CCCc3c2cnn3-c2cccc(C)c2C)c(C)o1` (configuration not stated), the B-score was “inactive”.
With `COc1cc(/C=C(\C#N)c2nc3ccccc3[nH]2)ccc1O` the B-score was -8.51 (active).
With `CNC(=O)c1ccsc1NC(=O)c1ccc(S(=O)(=O)N2CCOCC2)cc1` the B-score was “inactive”.
In the case of `CN1CCC(OC(=O)COc2ccc(Cl)cc2Cl)CC1`, the B-score is reported as -7.11 (active).
With `CC(C)CN(C(=O)Cn1c(=O)cnc2ccccc21)C1CCS(=O)(=O)C1` (configuration not stated) the B-score was “inactive”.
In the case of `Cc1nnc(SCC(=O)NNC(=O)c2ccc(Cl)cc2)n1CC1CCCO1` (configuration not stated), the B-score is reported as “inactive”.
For `O=C(NCc1ccco1)/C(=C/c1cccc([N+](=O)[O-])c1)NC(=O)c1ccco1`, the B-score was “inactive”.
In the case of `O=C(Nc1cccn(Cc2c(Cl)cccc2Cl)c1=O)c1ccc(Cl)cc1`, the B-score is reported as “inactive”.
In the case of `NC(=O)Nc1ccccc1C(=O)NCCc1ccccc1`, the B-score is reported as “inactive”.
For `CC(C)[C@H](NC(=O)c1ccc(F)cc1)C(=O)OCC(=O)NC(=O)c1cccn1C`, the B-score was “inactive”.
